Measured values: ChEMBL document CHEMBL2169872, “(S)-N-(2,5-Dimethylphenyl)-1-(quinoline-8-ylsulfonyl)pyrrolidine-2-carboxamide as a small molecule inhibitor probe for the study of respiratory syncytial virus infection” (J Med Chem, 2012)
Converted amounts (≈) assume the structure as drawn.

Legend:
[1] = tested on: HEp-2; assay: Cytotoxicity against human Hep2 cells by Cell Titer-Glo assay; assay type: cell-based
[2] = tested on: Respiratory syncytial virus; assay: Antiviral activity against Respiratory syncytial virus Long infected in human Hep2 cells assessed as reduction in virus-induced cytopathogenicity by Cell Titer-Glo assay; assay type: functional, organism-based; conditions: HEp-2
[3] = Selectivity index, ratio of CC50 for human Hep2 cells to EC50 for Respiratory syncytial virus Long infected in human Hep2 cells
[4] = tested on: Respiratory syncytial virus; assay: Antiviral activity against Respiratory syncytial virus Long infected in human Hep2 cells assessed as log reduction in virus titer at 25 uM by virus plaque reduction assay; assay type: functional, HEp-2
[5] = tested on: Respiratory syncytial virus; assay: Antiviral activity against Respiratory syncytial virus Long infected in human Hep2 cells assessed as post infection time duration of protection against virus-induced cytopathogenicity by Cell Titer-Glo assay; assay type: functional, HEp-2
Procedure, shortened: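 HEp-2 cells seeded at 10 000 cells/well, held 24 h at 37 °C, 5% CO2, then infected with hRSV Long at MOI 3.0 at time 0. Compound added at 25 μM final, in triplicate, at −1, 0, 1, 2, 3, 5, 7, 21 or 24 h pi. Incubated 6 days at 37 °C, 5% CO2. Read by Cell Titer-Glo luminescence after 30 min room-temperature equilibration and 10 min reagent incubation. Uninfected and infected untreated wells served as controls.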

[6] = Aqueous solubility in PBS buffer; assay type: physicochemical
[7] = Chemical stability in 50% PBS/50% acetonitrile solution assessed as unchanged parent compound remaining after 48 hrs; assay type: physicochemical; conditions: read-out: Stability
[8] = tested on: Respiratory syncytial virus; assay: Antiviral activity against Respiratory syncytial virus Long infected in human Hep2 cells assessed as protection against virus-induced cytopathogenicity by measuring cell viability at 24 hrs post infection by Cell Titer-Glo assay; assay type: functional, HEp-2
Procedure, shortened: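 HEp-2 cells seeded at 10 000/well and held 24 h at 37 °C, 5% CO₂, then infected at time 0 with hRSV Long at MOI 3.0. Compound added at 25 μM final, in triplicate, at −1 to 24 h post-infection. After 6 days at 37 °C, plates were brought to room temperature and Cell Titer-Glo luminescence read after 10 min. Cell-only and virus-only controls were included.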

[9] = tested on: HEp-2; assay: Cytotoxicity against uninfected human Hep2 cells assessed as cell viability at 25 uM measured after 144 hrs by Cell Titer-Glo assay; assay type: cell-based; conditions: hep-2, 144 h
Procedure, shortened: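 Uninfected HEp-2 cells were given compound at 25 μM at time point 0. Viability was read by Cell Titer-Glo after 144 h.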

| Compound | CC50 [1] [µM] | EC50 [2] [µM] | further results |
| --- | --- | --- | --- |
| Cc1ccc(NC(=O)CN(C)S(=O)(=O)c2cccc3cccnc23)c(C)c1 | > 50 | > 50 |  |
| Cc1ccc(NC(=O)[C@H]2CCCN2S(=O)(=O)c2cccc3cccnc23)c(C)c1 | 38.1 | > 50 | selectivity ratio [3]: 0.8 |
| Cc1ccc(NC(=O)[C@@H]2CCCN2S(=O)(=O)c2cccc3cccnc23)c(C)c1 | 31.8 | 2.7 | FC [4]: 1; selectivity ratio [3]: 11.8 |
| Cc1ccc(NC(=O)CNS(=O)(=O)c2cccc3cccnc23)c(C)c1 | > 50 | > 50 |  |
| Cc1ccc(NC(=O)C(C)NS(=O)(=O)c2cccc3cccnc23)c(C)c1 (configuration not stated) | > 50 | > 50 |  |
| Cc1ccccc1NC(=O)[C@@H]1CCCN1S(=O)(=O)c1cccc2cccnc12 | > 50 | 23.8 |  |
| Cc1cccc(NC(=O)[C@@H]2CCCN2S(=O)(=O)c2cccc3cccnc23)c1 | 25.5 | > 50 |  |
| Cc1ccc(NC(=O)[C@@H]2CCCN2S(=O)(=O)c2cccc3cccnc23)cc1 | 31.7 | > 50 |  |
| O=C(Nc1ccccc1)[C@@H]1CCCN1S(=O)(=O)c1cccc2cccnc12 | 35.6 | > 50 |  |
| CCc1ccccc1NC(=O)[C@@H]1CCCN1S(=O)(=O)c1cccc2cccnc12 | > 50 | 21.2 |  |
| CC(C)c1ccccc1NC(=O)[C@@H]1CCCN1S(=O)(=O)c1cccc2cccnc12 | 29.9 | 17.6 |  |
| Cc1ccnc(C)c1NC(=O)[C@@H]1CCCN1S(=O)(=O)c1cccc2cccnc12 | > 50 | > 50 |  |
| Cc1cc(C)cc(NC(=O)[C@@H]2CCCN2S(=O)(=O)c2cccc3cccnc23)c1 | 31.3 | > 50 |  |
| O=C(Nc1ccc(Cl)cc1Cl)[C@@H]1CCCN1S(=O)(=O)c1cccc2cccnc12 | > 50 | > 50 |  |
| Cc1ccc(C)c(NC(=O)[C@@H]2CCCN2S(=O)(=O)c2cccc3cccnc23)c1 | 30.9 | 2.3 | Time [5]: 1 h; solubility [6]: 92.7 µg/mL (≈ 226 µM); remaining at 48 h [7]: 95.4%; Activity [8]: 26%; FC [4]: 2 |
| Cc1cccc(C)c1NC(=O)[C@@H]1CCCN1S(=O)(=O)c1cccc2cccnc12 | > 50 | > 50 |  |
| Cc1ccc(Cl)cc1NC(=O)[C@@H]1CCCN1S(=O)(=O)c1cccc2cccnc12 | 10 | 2.2 |  |
| Cc1ccc(C(F)(F)F)cc1NC(=O)[C@@H]1CCCN1S(=O)(=O)c1cccc2cccnc12 | 4.8 | > 50 |  |
| COc1ccc(C)c(NC(=O)[C@@H]2CCCN2S(=O)(=O)c2cccc3cccnc23)c1 | 44.2 | 4.2 | Activity [9]: 88%; FC [4]: 1 |
| Cc1ccc(C(C)C)cc1NC(=O)[C@@H]1CCCN1S(=O)(=O)c1cccc2cccnc12 | 9.7 | > 50 |  |
| Cc1ccc(C(C)(C)C)cc1NC(=O)[C@@H]1CCCN1S(=O)(=O)c1cccc2cccnc12 | 6.5 | > 50 |  |
| Cc1ccc(Cl)c(NC(=O)[C@@H]2CCCN2S(=O)(=O)c2cccc3cccnc23)c1 | > 50 | > 50 |  |
| COc1ccc(C)cc1NC(=O)[C@@H]1CCCN1S(=O)(=O)c1cccc2cccnc12 | > 50 | > 50 |  |
| Cc1cc(NC(=O)[C@@H]2CCCN2S(=O)(=O)c2cccc3cccnc23)n(C(C)(C)C)n1 | > 50 | > 50 |  |
| Cc1ccc(NC(=O)C2CCCN2S(=O)(=O)c2cccc3cccnc23)c(C)c1 (racemic) | 31.5 | 5 | FC [4]: 2.1; selectivity ratio [3]: 6.3 |
| NC(=O)c1ncn([C@@H]2O[C@H](CO)[C@@H](O)[C@H]2O)n1 [RIBAVIRIN] | 114 | 28.4 | Activity [9]: 90%; Time [5]: 7 h; FC [4]: 2.5 |
